Active and inactive are the calls of the source. The rule behind the calls is not given here.

Our source for the IC50, inhibition and EC50 values is ChEMBL document CHEMBL3091432, “(S)-4-Trimethylsilyl-3-butyn-2-ol as an auxiliary for stereocontrolled synthesis of salinosporamide analogs with modifications at positions C2 and C5” (Bioorg Med Chem Lett, 2013).

In test [1] the target is T1, Proteasome Macropain subunit MB1 (Homo sapiens, UniProt P28074).
T1 sequence (P28074 whole entry): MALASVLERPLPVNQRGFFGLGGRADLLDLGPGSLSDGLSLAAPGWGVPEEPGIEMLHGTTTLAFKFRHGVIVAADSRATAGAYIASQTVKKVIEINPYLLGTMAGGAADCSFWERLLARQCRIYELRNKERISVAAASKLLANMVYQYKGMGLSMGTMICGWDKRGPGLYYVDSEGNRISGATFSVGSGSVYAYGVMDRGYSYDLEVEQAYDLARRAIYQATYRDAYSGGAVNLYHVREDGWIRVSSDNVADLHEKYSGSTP
Nature of the test: Inhibition of chymotrypsin like activity of human 20S proteasome after 1 hr by luminescence assay.

For test [2], the target named is T2, Proteasome Macropain subunit MB1 (Homo sapiens) (UniProt P28074).
T2 sequence (whole entry): T1 sequence (P28074 whole entry)
Nature of the test: Inhibition of human 20S proteasome beta 5 subunit assessed as non-cyclized product formation after 5 to 10 mins by ESI-TOF analysis. In outline:
(§1)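 Purified human 20S proteasome (1.4 μM) incubated at 23 °C with a 10-fold molar excess of inhibitor in pH 7.5 buffer (10 mM Tris/HCl, 1 mM EDTA, 1 mM DTT, <1% DMSO) for varying times. Reactions stopped by denaturing quench, desalted on C4 tips, eluted with 70:30:0.1 acetonitrile–water–formic acid, then analysed by mass spectrometry to follow each step of subunit modification.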

Test [3] has as its target T2, Proteasome Macropain subunit MB1 (Homo sapiens). Nature of the test: Inhibition of human 20S proteasome beta 5 subunit assessed as non-cyclized product formation after 5 to 10 mins by FT-MS analysis. The method in brief: as §1
Test [4] has the same target. Nature of the test: Inhibition of human 20S proteasome beta 5 subunit assessed as cyclized acylated protein adduct formation after <20 mins by FT-MS analysis. In outline: as §1
Test [5] has the same target. Nature of the test: Inhibition of human 20S proteasome beta 5 subunit assessed as cyclized acylated protein adduct formation after <20 mins by ESI-TOF analysis. In outline:
as §1

In test [6] the target is T1, Proteasome Macropain subunit MB1. Nature of the test: Inhibition of chymotrypsin like activity of 20S proteasome in HEK293 cells after 24 hrs by microscopic analysis. The format is cell-based. The method in brief: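 Image-based screen in a stably transfected HEK cell line expressing a GFP-tagged proteasomal substrate. Proteasomal inhibition is read out by cellular fluorescence.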

For test [7], the target named is T2, Proteasome Macropain subunit MB1 (Homo sapiens). Nature of the test: Inhibition of human 20S proteasome beta 5 subunit assessed as cyclized acylated protein adduct formation after 48 hrs by FT-MS analysis. The method in brief:
as §1

Test [8] shares this target. Nature of the test: Inhibition of human 20S proteasome beta 5 subunit assessed as hydrolysis of non-cyclized product after 48 hrs by FT-MS analysis. The method in brief: as §1
Test [9] shares this target. Nature of the test: Inhibition of human 20S proteasome beta 5 subunit assessed as hydrolysis of non-cyclized product after 48 hrs by ESI-TOF analysis. The method in brief:
as §1

The target is the same in test [10]. Nature of the test: Inhibition of human 20S proteasome beta 5 subunit assessed as cyclized acylated protein adduct formation after 48 hrs by ESI-TOF analysis. In outline:
as §1

Broadly, the IC50 is the concentration that gives 50% inhibition. As to `COC(=O)C[C@H]1C(=O)N[C@@]2([C@@H](O)C3CCCCC3)C(=O)O[C@@]12C`, in test [1], the half-maximal inhibitory concentration (IC50) came to 500 nM.

By EC50 is commonly meant the concentration giving half of the maximal effect. Low values mean higher potency in that assay, high ones lower potency in that assay. As to `C[C@@]12OC(=O)[C@]1([C@@H](O)C1CCCCC1)NC(=O)[C@@H]2CCCl`, in test [1], the half-inhibitory concentration (IC50) stood at 23 nM. Also, the inhibition entry in test [2], in [3], in [4] and in [5] was “Active” each time. Besides, the midpoint of the response in test [6], the EC50, lay at 10 nM.

With `C[C@@]12OC(=O)[C@]1([C@@H](O)Cc1ccccc1)NC(=O)[C@@H]2CCCl`, 500 nM corresponded to half-maximal inhibition in test [1] (IC50). The molecule also had a 50% effective concentration (EC50) in test [6] of 332 nM.

In test [1], `C[C@@]12OC(=O)[C@]1([C@@H](O)C1CCCCC1)NC(=O)[C@@H]2CC=O` showed an IC50 of 330 nM.

Turning to `C[C@@]12OC(=O)[C@]1([C@@H](O)C1CCCCC1)NC(=O)[C@@H]2CCCCl`, the inhibition entry in [7], in test [8], in test [9] and in [10] was “inactive” in each case. In test [1], this molecule gave a half-inhibitory concentration (IC50) of 50 nM. The inhibition entry in test [2] and in [3] was “Active” each time. Also, in test [6], the concentration for a half-maximal effect (EC50) is 90 nM.

As for `C[C@@]12OC(=O)[C@]1([C@@H](O)[C@@H]1C=CCCC1)NC(=O)[C@@H]2CCCl` [MARIZOMIB], the IC50 in test [1] is 22 nM. Besides, the inhibition entry in test [2], in test [3], in [4] and in [5] was “Active” throughout.

In test [1], `C[C@@]12OC(=O)[C@]1([C@@H](O)C1CC1)NC(=O)[C@@H]2CCCl` came in with a 50% inhibitory concentration (IC50) of 28 nM. In addition, in test [6], the EC50 was determined as 360 nM.
